Assay results: the RNAGym collection of RNA variant scans (doi:10.1002/anie.201605470)

B1: Osa-1-4 twister ribozyme (parent)
chain: CCGCCUAACACUGCCAAUGCCGGUCCCAAGCCCGGAUAAAAGUGGAGGGGGCGG

Variants of: B1
Assay: self-cleavage, relative activity (ratio to wild type); higher = more cleavage; co-transcriptional
Summary of the method: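 The 48 positions downstream of the cleavage site in a 54-nucleotide Oryza sativa twister ribozyme template were synthesised at 97 % wild-type base and 1 % of each other base. The template was transcribed in vitro at 37 °C for 2 h, with self-cleavage allowed during transcription. Reads with or without upstream sequence after deep sequencing marked cleavage status, and relative activity is fraction cleaved normalised to wild type.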

Variant	self-cleavage
CCGCCUAACACAGCCAAUGCCGGUCCCAAGCCCGAAUAAAAGUGGAGGGGGCGG	0.61
CCGCCUAACACGGCCAAUGCCGGUCCCAAGCCCGAAUAAAAGUGGAGGGGGCGG	0.06
CCGCCUAACACCGCCAAUGCCGGUCCCAAGCCCGAAUAAAAGUGGAGGGGGCGG	0.48
CCGCCUAACACUGCCAAUGCCGGUCCCAAGCCCGAAUAAAAGUGGAGGGGGCCG	0.08
CCGCCUAACACUGCCAAUGCCGGUCCCAAGCCCGAAUAAAAGUGGAGGGGGCUG	0.22
CCGCCUAACACUGCCAAUGCCGGUCCCAAGCCCGAAUAAAAGUGGAGGGGGCAG	0.68
CCGCCUAACACUGCCAAUGCCGGUCCCAAGCCCGAAUAAAAGUGGAGAGGGCGG	0.12
CCGCCUAACACUGCCAAUGCCGGUCCCAAGCCCGAAUAAAAGUGGAGUGGGCGG	0.09
CCGCCUAACACUGCCAAUGCCGGUCCCAAGCCCGAAUAAAAGUGGAGCGGGCGG	0.1
CCGCCUAACACUGCCAAUGCCGGUCCCAAGCCCGCAUAAAAUUGGAGGGGGCGG	0.07
CCGCCUAACACUGCCAAUGCCGGUCCCAAGCCCGCAUAAAAAUGGAGGGGGCGG	0.08
CCGCCUAACACUGCCAAUGCCGGUCCCAAGCCCGCAUAAAACUGGAGGGGGCGG	0.07
CCGCCUAACACUGCCAAUGCCGGUCCCAAGCCCUGAUAAAAGAGGAGGGGGCGG	0.11
CCGCCUAACACUGCCAAUGCCGGUCCCAAGCCCUGAUAAAAGGGGAGGGGGCGG	0.07
CCGCCUAACACUGCCAAUGCCGGUCCCAAGCCCUGAUAAAAGCGGAGGGGGCGG	0.15
CCGCCUAACACUGCCAAUGCCGGUCCCAAGCCCUGAUAAAAGUGGAGGGGGCCG	0.05
CCGCCUAACACUGCCAAUGCCGGUCCCAAGCCCUGAUAAAAGUGGAGGGGGCUG	0.11
CCGCCUAACACUGCCAAUGCCGGUCCCAAGCCCUGAUAAAAGUGGAGGGGGCAG	0.27
CCGCCUAACACUGCCAAAGCCGGUCCCAAGCCCGAAUAAAAGUGGAGGGGGCGG	0.79
CCGCCUAACACUGCCAAGGCCGGUCCCAAGCCCGAAUAAAAGUGGAGGGGGCGG	0.79
CCGCCUAACACUGCCAACGCCGGUCCCAAGCCCGAAUAAAAGUGGAGGGGGCGG	0.52
CCGCCUAACACUGCCAAUGCCGGUCCCAAGCCCGCAUAAAAGUAGAGGGGGCGG	0.25
CCGCCUAACACUGCCAAUGCCGGUCCCAAGCCCGAAUAAAAGUGGAUGGGGCGG	0.18
CCGCCUAACACUGCCAAUGCCGGUCCCAAGCCCGAAUAAAAGUGGACGGGGCGG	0.11

Variant	self-cleavage
CCGCCUAACACUGCCAAUGCCGGUCCCAAGCCCGAAUAAAAGUGGAAGGGGCGG	0.27
CCGCCUAACACUGCCAAUGCCGGUCCCAAGCCCGAAUAAAAGUGGAGGGGGCGU	0.81
CCGCCUAACACUGCCAAUGCCGGUCCCAAGCCCGAAUAAAAGUGGAGGGGGCGC	0.85
CCGCCUAACACUGCCAAUGCCGGUCCCAAGCCCGAAUAAAAGUGGAGGGGGCGA	0.85
CCGCCUAACACUGCCAAUGCCGGUCCCAAGCCCGAAUAAAAGUGGAGGGGCCGG	0.07
CCGCCUAACACUGCCAAUGCCGGUCCCAAGCCCGAAUAAAAGUGGAGGGGUCGG	0.12
CCGCCUAACACUGCCAAUGCCGGUCCCAAGCCCGAAUAAAAGUGGAGGGGACGG	0.25
CCGCCUAACACUGCCAAUGCCGGUCCCAAGCCCGAAUAAAAGUGGAGGGUGCGG	0.9
CCGCCUAACACUGCCAAUGCCGGUCCCAAGCCCGAAUAAAAGUGGAGGGCGCGG	0.78
CCGCCUAACACUGCCAAUGCCGGUCCCAAGCCCGAAUAAAAGUGGAGGGAGCGG	0.35
CCGCCUAACACUGCCAAGGCCGGUCCCAAGCCCUGAUAAAAGUGGAGGGGGCGG	0.58
CCGCCUAACACUGCCAAAGCCGGUCCCAAGCCCUGAUAAAAGUGGAGGGGGCGG	0.64
CCGCCUAACACUGCCAACGCCGGUCCCAAGCCCUGAUAAAAGUGGAGGGGGCGG	0.31
CCGCCUAACACUGCCAAUGCCGGUCCCAAGCCCUGAUAAAAGUGGAGGGGACGG	0.1
CCGCCUAACACUGCCAAUGCCGGUCCCAAGCCCUGAUAAAAGUGGAGGGGCCGG	0.05
CCGCCUAACACUGCCAAUGCCGGUCCCAAGCCCUGAUAAAAGUGGAGGGGUCGG	0.06
CCGCCUAACACUGCCAAUGCCGGUCCCAAGCCCGAAAAAAAGUGGAGGGGGCGG	1.05
CCGCCUAACACUGCCAAUGCCGGUCCCAAGCCCGAAGAAAAGUGGAGGGGGCGG	0.89
CCGCCUAACACUGCCAAUGCCGGUCCCAAGCCCGAACAAAAGUGGAGGGGGCGG	0.92
CCGCCUAACACUGCCAAUGCCGGACCCAAGCCCGAAUAAAAGUGGAGGGGGCGG	0.32
CCGCCUAACACUGCCAAUGCCGGGCCCAAGCCCGAAUAAAAGUGGAGGGGGCGG	0.03
CCGCCUAACACUGCCAAUGCCGGCCCCAAGCCCGAAUAAAAGUGGAGGGGGCGG	0.08
CCGCCUAACACUGCCAAUGCCGGUCCCAAGCCCUGAUAAAAGUGGAGUGGGCGG	0.05
CCGCCUAACACUGCCAAUGCCGGUCCCAAGCCCUGAUAAAAGUGGAGAGGGCGG	0.07
